In article PMC2697266 (Nature, 2009):

Legend:
[1] = tested on: JARID1APHD1 (the first PHD finger of JARID1A); test: Biotinylated histone peptide pull-down, JARID1APHD1; assay type: binding, human; conditions: 50mM Tris pH 7.5, 150mM NaCl; qualitative
In short: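 Biotinylated histone peptides were bound to recombinant PHD protein and captured on avidin beads. Beads were washed extensively in 50mM Tris pH 7.5, 150mM NaCl (250mM for stringent washes), 0.05% NP-40, 0.3mg/ml BSA and 1mM DTT; bound protein was then assessed.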

[2] = 15N NMR relaxation, rotational correlation time; assay type: physicochemical; conditions: 15N R2/R1 ratios, pH 7.0, 25°C; estimated
In short: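 0.2-0.5 mM uniformly 15N-labeled JARID1A PHD3 (bacterial His6-SUMO fusion, cleaved, purified by Ni-NTA and gel filtration), free or with unlabeled H3 1-9 K4me3 peptide. R1 and R2 measured with standard pulse sequences at 25°C, 800 MHz with cryoprobe; correlation time estimated from R2/R1 ratios.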

Substance	interaction with JARID1APHD1 in peptide pull-down [1]	rotational correlation time [2] [ns]
H3K4me0: unmodified H3K4 histone peptide	interacted	
JARID1APHD3: C-terminal PHD finger of JARID1A (amino acids 1601-1660) (EESDDENAVCAAQNCQRPCKDKVDWVQCDGGCDEWFHQVCVGVSPEMAENEDYICINCAK; left off: GST, end not stated, kept)		3.5
